SMILES strings stand for the structures.

The values below come from ChEMBL document CHEMBL1144738, “Cytotoxic diterpenoids and sesquiterpenoids from Pteris multifida” (J Nat Prod, 2008).

For one assay, the system named is LoVo. The assay is described as follows: Cytotoxicity against human LoVo cells by SRB method. It is filed as functional, cell-based. A digest of the protocol:
(§1)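 Adherent cells were grown in RPMI1640 with 10% FBS, 100 U/mL penicillin and 100 U/mL streptomycin, then plated and incubated for 24 h. They were exposed to test compounds at 10^-2 to 10^2 µM for 72 h. Growth inhibition was read by sulforhodamine B (SRB) staining and expressed as IC50, the mean of triplicate points. Adriamycin and taxotere were positive controls.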

The test system of a further assay is KB. The assay is described as follows: Cytotoxicity against human KB cells by SRB method. The assay is classed as functional, cell-based. Summed up: as §1
Another assay deals with K562. The assay is described as follows: Cytotoxicity against human K562 cells by WST-1 method.
The next assay relates to HepG2. Kind of assay: Cytotoxicity against human HepG2 cells by SRB method. It is filed as functional, cell-based. A digest of the protocol:
as §1

Take `C=C1[C@@H]2CC[C@H]3[C@]4(C)C[C@H](O)C[C@](C)(CO)[C@H]4CC[C@]3(C2)[C@H]1O`: the IC50 in the assay with LoVo is 20.3 µM; in the assay on KB it was 26.4 µM; in the assay with K562, more than 100 µM; with HepG2, more than 100 µM.

Take `C=C1[C@@H]2CC[C@H]3[C@]4(C)C[C@H](O)C[C@](C)(CO)[C@H]4CC[C@]3([C@@H]2O)[C@H]1O`: the IC50 in the assay with LoVo is 76.3 µM; with KB, 69.6 µM; in the assay with K562, more than 100 µM; with HepG2, more than 100 µM.

Take `Cc1cc2c(c(C)c1CCO[C@@H]1O[C@H](CO)[C@@H](OC(=O)/C=C/c3ccc(O)cc3)[C@H](O)[C@H]1O)C(=O)[C@H](C)C2`: the IC50 with LoVo was more than 400 µM; in the assay on KB, 45.3 µM; with K562 it was 64.6 µM; with HepG2, more than 100 µM.

In the case of `Cc1cc2c(c(C)c1CCO)C(=O)[C@H](C)[C@@H]2O[C@@H]1O[C@H](CO)[C@@H](OC(=O)/C=C/c2ccc(O)cc2)[C@H](O)[C@H]1O`, the IC50 in the assay on LoVo was more than 400 µM; in the assay on KB, 23.8 µM; in the assay on K562 it was 9.57 µM; with HepG2 it was 9.26 µM.

For the compound `CC1(C)C[C@@H](O)C[C@]2(C)[C@@H]1[C@H](O)C[C@@]13C[C@@H](CC[C@H]12)[C@@](O)(CO)C3`, the IC50 in the assay with LoVo amounted to 91.7 µM; in the assay on KB, 53.7 µM; in the assay on K562, 81.9 µM; in the assay on HepG2, 82.4 µM.

With `Cc1cc2c(c(C)c1CCO)C(=O)[C@@H](C)[C@@H]2O[C@@H]1O[C@H](CO)[C@@H](OC(=O)/C=C/c2ccc(O)cc2)[C@H](O)[C@H]1O`, the IC50 was determined as 11.3 µM in the assay with LoVo, 14.2 µM with KB, 10.6 µM in the assay with K562 and 8.69 µM in the assay on HepG2.

Consider `CC(=O)O[C@@]12CO[C@@H]1C[C@H](O)[C@@]1(C)C(=O)[C@H](O)C3=C(C)[C@@H](OC(=O)[C@H](O)[C@@H](NC(=O)OC(C)(C)C)c4ccccc4)C[C@@](O)([C@@H](OC(=O)c4ccccc4)[C@H]21)C3(C)C` [DOCETAXEL], for which the IC50 in the assay with LoVo was determined as 0.00197 µM; in the assay on KB, 0.00114 µM.

As to `COc1cccc2c1C(=O)c1c(O)c3c(c(O)c1C2=O)C[C@@](O)(C(=O)CO)C[C@@H]3O[C@H]1C[C@H](N)[C@H](O)[C@H](C)O1` [DOXORUBICIN], the IC50 was more than 400 µM in the assay on LoVo, more than 400 µM with KB, 0.09 µM with K562 and 0.06 µM in the assay with HepG2.
